Series [1] is described as follows: folding enthalpy; higher = less favourable; fluorescence melt of hairpins on a sequencing array, two-state fit. The conditions noted are these: sodium 0.088 M. Put shortly: (§1)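 Two-state fits, bootstrapped, provided melting temperature and folding enthalpy from Cy3 fluorescence normalised to pre-quench Cy3 and to control constructs. Library hairpins with annealed Cy3 and quencher oligos were imaged on a sequenced MiSeq flow cell in 50 mM Na-HEPES pH 8.0, 25 mM NaCl, at 2.5 °C intervals up to 60 °C. Four replicates were combined with inverse-variance weighting. A 9.35 °C upward shift was applied to fitted temperatures to match UV melts.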

Series [2] in a line: melting temperature; fluorescence melt of hairpins on a sequencing array, two-state fit, raised by 9.35 °C to match UV melts. The conditions noted are these: sodium 0.088 M. In a few lines:
as §1

For the sequence GGTCTGGGAAACCAGATC (.(((((....))))).), the folding enthalpy in series [1] was -25.8 kcal/mol. Also, in series [2], the Tm was determined as 49.4 °C.
The matching figures for GCCATCGAAAGATATGGC ((((((....)))..))): -32 kcal/mol and 46.6 °C.
The matching figures for GACCTTGGAAACAAGACC (..((((....))))..): -10.9 kcal/mol and 20 °C.
For GCGTTCGGAAACGAATGC ((.((((....)))).)), the folding enthalpy in series [1] was -42.1 kcal/mol. Moreover, the Tm in series [2] stood at 58.7 °C.
The matching figures for GCAGAGGGAAACTTCTGC (((((.(....).))))): -35 kcal/mol and 48 °C.
The matching figures for GAATGACGAAAGTCTTC (((.(((....)))))): -16.6 kcal/mol and 34.6 °C.
The matching figures for GCATATGCGAAAGCATGC (((..(((....)))))): -14.8 kcal/mol and 48.2 °C.
Regarding GGTACACGAAAGTGGACC (((.(((....))).))), the folding enthalpy in series [1] is -38.2 kcal/mol. The Tm in series [2] turned out to be 67.2 °C.
The matching figures for GACCCCGAAAGGGCTGTC ((((((....)))..))): -14.6 kcal/mol and 40.9 °C.
For GATAGCCCGAAAGGGATC (((..(((....)))))), the folding enthalpy in series [1] is -8.63 kcal/mol. The Tm in series [2] worked out at 32.6 °C.
Take GCTGCACGAAAGTGAGC (((.(((....)))))): the folding enthalpy in series [1] was -18.8 kcal/mol. Besides, the Tm in series [2] was 51.3 °C.
The matching figures for GTACCCGAAAGGGGTTAC ((((((....)))..))): -10.1 kcal/mol and 35.2 °C.
Consider GCTAGCGGAAACGCCAGC (((.(((....))).))), for which, in series [1], the folding enthalpy is -23.6 kcal/mol. Moreover, in series [2], the Tm was determined as 48.4 °C.
GGTGGTCGAAAGACTACC (((.(((....))).))): the folding enthalpy in series [1] is -43.2 kcal/mol. Besides, the Tm in series [2] came to 57 °C.
The matching figures for GCCCCGGGAAACCGGGAC (.(((((....))))).): -12.2 kcal/mol and 53.7 °C.
The matching figures for GGTGCTGGAAACAGCGCC ((.((((....)))).)): -34.3 kcal/mol and 64.9 °C.
The matching figures for GATCGACGGTTCGATC ((((((....)))))): -39.6 kcal/mol and 50.7 °C.
In the case of GCGGTAGGAAACTACTGC ((.((((....)))).)), in series [1], the folding enthalpy was -34.8 kcal/mol. Besides, the Tm in series [2] was found to be 52.2 °C.
The matching figures for GATCAAACACTTGATC ((((((....)))))): -28.7 kcal/mol and 37.9 °C.
The matching figures for GGATTGGGAAACCGATTC (.((.((....)).)).): -19.9 kcal/mol and 31.6 °C.
Take GATGGCGGAAACGCCACC (.(((((....))))).): the folding enthalpy in series [1] is -9.71 kcal/mol. The Tm in series [2] stood at 43.6 °C.
For the sequence GCATAGCGAAAGCTGGGC ((..(((....)))..)), the folding enthalpy in series [1] is -18.1 kcal/mol. The Tm in series [2] was determined as 56.5 °C.
On to GTCCAAGGAAACTTGAAC ((.((((....)))).)), for which the folding enthalpy in series [1] is -16.9 kcal/mol. In addition, the Tm in series [2] is 29.2 °C.
On to GTGGACGAAAGTCTACAC ((((((....)))..))), for which the folding enthalpy in series [1] is -16.3 kcal/mol. For the same sequence, in series [2], the Tm is 51.2 °C.
The matching figures for GCTGCAACGAAAGTTAGC (((..(((....)))))): -17.2 kcal/mol and 39.8 °C.
Take GGATCTGGAAACAGGTTC (.(.(((....))).).): the folding enthalpy in series [1] was -14.1 kcal/mol. Besides, the Tm in series [2] came out at 30.5 °C.
With GACTAGAAATAGTC (((((....))))), the folding enthalpy in series [1] is -15.7 kcal/mol. Also, in series [2], the Tm came out at 37.6 °C.
GACGAAGGAAACTCCGTC ((((.((....)).)))): in series [1], the folding enthalpy was -26.2 kcal/mol. Moreover, the Tm in series [2] worked out at 37.7 °C.
The matching figures for GGTTCCGAAAGGACACC ((((((....))).))): -24.5 kcal/mol and 48 °C.
The matching figures for GCCCGTGGAAACACGGAC (.(((((....))))).): -14.5 kcal/mol and 50.2 °C.
The matching figures for GATCTAAACTTAGATC ((((((....)))))): -37 kcal/mol and 42.2 °C.
Regarding GTTGGCGAAAGCCCCAAC ((((((....)))..))), the folding enthalpy in series [1] was -6.64 kcal/mol. In addition, the Tm in series [2] came out at 22.5 °C.
The matching figures for GTATGTCCGAAAGGATAC (((..(((....)))))): -16.3 kcal/mol and 26.8 °C.
The matching figures for GGTTTAGCGAAAGCTACC (((..(((....)))))): -12.1 kcal/mol and 32 °C.
The matching figures for GGAGTGTCGAAAGACTCC (((..(((....)))))): -17.2 kcal/mol and 39.2 °C.
On to GGGAGCGGAAACGCCCCC (((.(((....))).))), for which, in series [1], the folding enthalpy was -27.4 kcal/mol. The Tm in series [2] amounted to 61.4 °C.
The matching figures for CGCGGAAAATTCCGCG ((((((....)))))): -32 kcal/mol and 68.3 °C.

The values are drawn from the array DNA melting data of Ke et al. (doi:10.1101/2024.01.08.574731).
